Hits are enriched below; roughly 1.8% of the tested compounds scored in any of these assays.
PAD4 FP inh: inhibitors of human PAD4; Q9UM07; recombinant PAD4, RCA probe fluorescence polarization; inhibition, % at 6.36 µM; 330,000 compounds, 0.41% hits;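 active = percent inhibition above a cutoff equal to the mean of all tested compounds plus 3 SD, cut at about 15% in these data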
Target sequence (Q9UM07 whole entry, looked up): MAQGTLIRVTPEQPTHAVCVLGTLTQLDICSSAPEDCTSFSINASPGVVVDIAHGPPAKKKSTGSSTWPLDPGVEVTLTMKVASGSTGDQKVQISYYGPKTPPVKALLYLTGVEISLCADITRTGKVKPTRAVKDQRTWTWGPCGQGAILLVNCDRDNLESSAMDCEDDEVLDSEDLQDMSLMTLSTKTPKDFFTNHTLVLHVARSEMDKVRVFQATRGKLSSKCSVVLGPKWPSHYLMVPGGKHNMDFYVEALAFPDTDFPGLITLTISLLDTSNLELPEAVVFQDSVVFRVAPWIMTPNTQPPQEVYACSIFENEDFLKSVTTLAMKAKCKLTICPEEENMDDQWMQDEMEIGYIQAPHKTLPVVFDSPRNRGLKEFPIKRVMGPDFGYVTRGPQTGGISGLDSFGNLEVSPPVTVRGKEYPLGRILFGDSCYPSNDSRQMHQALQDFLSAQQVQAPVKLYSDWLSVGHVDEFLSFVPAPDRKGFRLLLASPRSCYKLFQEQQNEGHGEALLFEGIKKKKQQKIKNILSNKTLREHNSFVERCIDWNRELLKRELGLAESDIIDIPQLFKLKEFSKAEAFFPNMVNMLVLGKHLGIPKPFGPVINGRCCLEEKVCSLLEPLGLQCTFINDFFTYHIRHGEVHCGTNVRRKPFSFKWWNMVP
GSTO1 inh: blocks human GSTO1 in RBBP9 counter-screen | P78417 | recombinant GSTO1, activity-based probe fluorescence polarization | inhibition, % at 5.96 µM | 300,000 compounds, 1.1% hits | AID 1974;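 active = inhibition above the campaign mean inhibition plus 3 SD, cut at about 35% in these data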
TDP2 inh: TDP2 (human) inhibition, absorbance primary screen. O95551. recombinant TDP2, T5PNP hydrolysis, p-nitrophenol absorbance 415 nm. inhibition, % at 12.8 µM. 370,000 compounds, 0.34% hits. AID 720702;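 active = inhibition above the mean of all tested compounds plus 3 SD, set per campaign, cut at about 25% in these data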
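Read-out basis: percent inhibition. System: recombinant human TDP2. Buffer or medium: Mg2+-containing Tris-HCl buffer, pH 7.5. Repeats: single replicate. Timing: reaction 2 h, 37 °C. Benchmarks: high control without enzyme, low control DMSO plus TDP2. Probe or stimulus: 5 mM T5PNP. Doses: 12.8 µM only. Measured by: epi absorbance of p-nitrophenol freed from T5PNP by hydrolysis.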
Apaf-1 inh: human Apaf-1 inhibition; reconstituted apoptosome caspase-3 activity, DEVD-Rh110 fluorescence; 330,000 compounds, 0.71% hits; inhibition, % at 20 µM; AID 489030; O14727; active = inhibition of at least 40% at 20 µM
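System: Apoptosome proteins | Medium: Hepes pH 7.5 with detergent and BSA | Also added: Cytochrome c trigger plus (Z-DEVD)2-Rh110 caspase-3 substrate | Incubation: 30 min compound preincubation, 50 min activation, room temperature | Detection: Rhodamine 110 fluorescence at Ex 480/Em 540 nm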
CTSL1 counter: counter-screen for PFM18AAP inhibitors: inhibitors of F. hepatica cathepsin L1; recombinant F. hepatica cathepsin L1, Z-Leu-Arg-MCA fluorescence; inhibition, % at 5.96 µM; 300,000 compounds, 0.49% hits; AID 1906;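 active = inhibition above the mean of all tested compounds plus 3 SD, set per screening campaign, cut at about 17% in these data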
Apaf-1 inh conf2: confirmation of Apaf-1 inhibitors | inhibition, % at 20 µM | 1,800 compounds, 25% hits | reconstituted apoptosome, caspase-3 DEVD-Rh110 fluorescence | shares compounds with Apaf-1 inh;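 active = mean inhibition of at least 40% at 20 µM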
Rh110 interf inh: Rh110 signal interference in Apaf-1 inhibitor counter-screen; shares compounds with Apaf-1 inh; Rh110 fluorescence interference, quenched caspase reaction; activation (fluorescence interference), % at 20 µM; 1,800 tested, under 10 active; AID 504615;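 active = signal rise of 40% or more at 20 µM, treated as a fluorescence artifact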
Fluor interf inh: shows fluorescence interference in the Apaf-1 inhibitor assay format; shares compounds with Apaf-1 inh; IC50, µM; 460 tested, under 10 active; fluorescence interference counterscreen, Apaf-1 assay format; call rule not given here
Numbers stand for hits; i = inactive; nt = not tested or not shown.

SMILES | PAD4 FP inh | GSTO1 inh | TDP2 inh | Apaf-1 inh | CTSL1 counter | Apaf-1 inh conf2 | Rh110 interf inh | others
COc1ccc(OC)c2c1C(=O)CC2C (stereo not given) | nt | nt | i | nt | nt | nt | nt
O=C1c2ccccc2C(=O)N1Cc1ccc2c(c1)OCO2 | i | i | i | i | i | nt | nt
O=S(=O)(c1ccc(Br)cc1)N1CCN(c2ccc3nnc(-c4ccccc4)n3n2)CC1 | i | i | i | 41 | i | 55 | i | Fluor interf inh=i
O=C(COC(=O)c1cccc2c1C(=O)c1ccccc1C2=O)NC1CCCCC1 | i | i | i | i | i | nt | nt
CCOCCCNC(=S)N(CCN(CC)CC)Cc1cc2cc3c(cc2[nH]c1=O)OCCO3 | i | i | i | i | i | nt | nt
CC(C)(C)NC(=O)C[C@H]1C[C@H](C(=O)N2CCOCC2)[C@@]2(CCC3CCCC3)c3[nH]c4ccc(Cl)cc4c3CCN2C1=O | i | nt | nt | 44 | nt | i | i
COc1ccc(NCc2cc3cc(OC)ccc3[nH]c2=O)cc1 | i | i | i | 47 | i | 62 | i | Fluor interf inh=i
COC(=O)C1=C(C)N(Cc2ccccc2)C(=NCCc2c[nH]c3ccccc23)N[C@H]1c1cccc(C(F)(F)F)c1 | i | nt | nt | 78 | nt | 43 | i | Fluor interf inh=i
CCC(CO)Oc1cc(NCc2ccc(C)cc2)c2ncn(C(C)C)c2c1 (stereo not given) | i | nt | i | 41 | nt | i | i
O=C(C[C@H]1C[C@H](C(=O)N2CCCCC2)[C@@]2(CCc3ccccc3)c3[nH]c4ccc(Cl)cc4c3CCN2C1=O)NCCCn1ccnc1 | i | nt | i | 61 | nt | i | i
CCc1nc(N2CCN(C(C)=O)CC2)c2c3c(sc2n1)CC(C(C)(C)C)CC3 (stereo not given) | i | i | i | 42 | i | i | i
Cc1ccccc1Nc1nc(N)nc(COC(=O)c2ccco2)n1 | i | nt | i | i | nt | nt | nt
CN1CCN(c2ccc(NC(=O)c3ccc(-c4ccc(Br)cc4)o3)cc2)CC1 | i | i | i | 45 | i | 42 | i | Fluor interf inh=i
CC(C)COc1ccc(C(=O)Nc2scc(-c3ccc(Cl)cc3Cl)c2C(N)=O)cc1 | i | i | i | 45 | i | i | i
CC(C)c1ccc(NC(=O)OC2CCC23CCC(c2ccccc2)CC3)cc1 (stereo not given) | nt | nt | i | nt | nt | nt | nt
N/C(=N\OC(=O)c1ccc(Cl)cc1Cl)c1cccnc1 | i | i | i | 76 | i | i | i
COC1=C(Nc2ccccc2)C(=O)c2ccccc2C1=O | i | 49 | i | 61 | i | i | i
COc1ccc(/C=N/NC(=O)CCn2cnc(-c3ccccc3)c2-c2ccccc2)cc1 | i | i | i | 54 | i | 44 | i | Fluor interf inh=i
COC(=O)[C@]12C[C@H](CC(=O)NCc3cccs3)C(=O)N(Cc3ccc(Cl)cc3Cl)C1=C[C@H](C(C)(C)C)O[C@@H]2C | nt | nt | i | nt | nt | nt | nt
NC(=O)CC1Nc2cccc3cccc(c23)NC1=O (stereo not given) | i | i | i | 98 | i | i | i
CCN(CC)S(=O)(=O)c1cccc(NC(=O)C2SC(=Nc3ccc(C)cc3C)C(C(=O)NCC3CCCO3)=C2N)c1 (stereo not given) | i | i | i | 45 | i | i | i
O=C(Nc1ccccn1)c1ccc2ccccc2c1O | i | i | i | 45 | i | i | i

Bioassay records from PubChem BioAssay.
